# GSK3beta inhib = human GSK3beta kinase inhibition | GST-GSK3beta kinase, ADP-Glo luminescence, 60 min; active compounds read low | activity score (negative = inhibition), % at 10 µM | hit rate 0.038% among 300,000 | AID 2097;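 active means more than half of replicate wells score below -50%, meaning over 50% inhibition versus plate controls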;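 further: 0% = median DMSO wells and -100% = median GW8510 positive control wells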
# Target sequence (P49841 whole entry, looked up): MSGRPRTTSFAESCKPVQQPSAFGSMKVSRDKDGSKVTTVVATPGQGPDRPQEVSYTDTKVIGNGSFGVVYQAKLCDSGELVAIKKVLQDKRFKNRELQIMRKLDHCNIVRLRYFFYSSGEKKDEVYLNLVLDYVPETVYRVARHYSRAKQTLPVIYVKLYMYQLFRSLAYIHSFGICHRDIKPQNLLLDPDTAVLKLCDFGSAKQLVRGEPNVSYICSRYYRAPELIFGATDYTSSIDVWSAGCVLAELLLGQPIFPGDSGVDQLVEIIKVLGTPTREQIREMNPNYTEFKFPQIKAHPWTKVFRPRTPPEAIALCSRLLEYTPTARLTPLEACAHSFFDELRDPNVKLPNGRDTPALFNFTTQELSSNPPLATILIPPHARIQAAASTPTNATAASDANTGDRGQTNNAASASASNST
#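 test system = GST-tagged human GSK3beta kinase, cell-free | reagent = 25 µM ATP with peptide substrate | dosing = one dose of 10 µM per compound | schedule = 60 min reaction, RT | detection = luminescent ADP-Glo measurement of ADP formed | control set = DMSO neutral wells and GW8510 at 20 µM as positive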
# MEKK2wt PB1 HTS = raises or lowers MEK5 binding to wildtype human MEKK2 PB1 domain; Q9Y2U5; bead flow cytometry, Alexa488-MEK5 binding to MEKK2 WT; actives lie on both sides; binding response (% of control), % at 10 µM; hit rate 1.1% among 290,000; AID 1531; in the data active means binding response below about 67% or above about 130%
# STK33 inh = blocks human STK33 kinase activity | AID 2661 | Q9BYT3 | purified STK33, MBP phosphorylation, ADP-Glo luminescence | hit rate 0.073% among 320,000 | inhibition, % at 10 µM;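 active means inhibition at or above 25%, using the most active replicate where run in duplicate; inactive means inhibition below 25%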
# MEKK3 PB1 HTS = raises or lowers MEK5 binding to the human MEKK3 PB1 domain. bead-based flow cytometry, Alexa488-MEK5 binding to MEKK3; actives lie on both sides; 0 = blocked by unlabeled MEK5, 100 = vehicle. binding response (% of control), % at 10 µM. hit rate 1.4% among 290,000;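 active means binding response more than 3 SD above or below the average of its plate-row segment, actives on both sides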;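 further: Alexa488 bead fluorescence after subtracting the streptavidin-only scavenger bead signal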
# GSK3A inh = inhibitors of human GSK-3 alpha kinase; ADP-Glo luminescence, 60 min; inhibition, % at 10 µM; hit rate 0.1% among 320,000;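 active means more than half of replicates show inhibition above 20%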;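 further: GST-tagged GSK-3 alpha with peptide substrate and 25 µM ATP; 0% = DMSO neutral wells and 100% = GW8510 positive control wells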
# MEKK2 mut-MEK5 = signal of MEK5 binding to mutant human MEKK2 PB1 domain | bead flow cytometry, Alexa488-MEK5 binding to MEKK2 mutant | percent response, % at 10 µM | hit rate 0.35% among 290,000; in the data active means percent response above about 24%, passing the limit was not always enough
# An asterisk follows results filed as active; . = no result shown; [ ] = remark or other dose. The list is not random: actives were taken first. Their share in the collection is about 2.1%.
SMILES,GSK3beta inhib,MEKK2wt PB1 HTS,STK33 inh,MEKK3 PB1 HTS,GSK3A inh,MEKK2 mut-MEK5
O=C(CN1CCOCC1)NNC(=O)c1ccc(Cl)cc1,.,.,-1,.,-1,.
COc1ccc(CCNc2c([N+](=O)[O-])c(=O)oc3ccccc23)cc1OC,-4,103,-1,99,0,-2
COc1cc(/C=C2\Oc3cc(O)ccc3C2=O)ccc1O,-32,110,-3,93,63*,7
CCN(c1ccccc1)S(=O)(=O)c1cc(C(=O)Nc2ccc(Br)cc2)ccc1F,3,114,0,106,-4,-1
Cc1ccc(C(=O)N/C(=C\c2ccccc2)C(=O)OCc2ccccc2)cc1,2,87,.,98,.,-6
Cc1c(CN2CCC(C(=O)Nc3cccc(-c4cccc(Cl)c4)c3)CC2)cnn1C,3,136*,-2,97,1,12
Cc1cc(-c2ccccc2)nc(SC(C(=O)O)c2ccccc2)n1 (stereo not given),2,-1.0*,-1,103,-6,4
Cc1[nH]c(-c2ccccn2)nc(=S)c1Cl,-2,98,-2,98,-6,-2
O=C(CCc1ccc(O)cc1)c1c(O)cc(O)cc1O,-7,98,30*,97,9,1
COC(=O)C1(CC2CC(c3cccc(Br)c3)=NO2)CCN(C(=O)OC(C)(C)C)CC1 (stereo not given),1,99,-1,101,-2,0
CC(=O)N1CCN(C(=O)CSc2ncnc3sc(C)c(C)c23)CC1,.,.,-2,.,-2,.
C=CC(=O)Nc1ccc(Nc2nc(NC3CCC(N(C)C)CC3)nc3c2ncn3C(C)C)cc1 (stereo not given),.,.,81*,.,15,.
COc1ccc(C)c2sc(N(CCN(C)C)C(=O)/C=C/c3cccs3)nc12,-1,145*,1,103,-1,13
c1nc2n(n1)C1=C(CCCC1)C1(CCCCC1)N2,4,96,0,96,0,-3
Cc1ccc(NC(=O)c2cccc(C(=O)Nc3ccc(C)cc3C(=O)O)c2)c(C(=O)O)c1,10,94,37*,92,-3,-8
CCCCn1c(N)c(N(C)C(=O)C2CCCC2)c(=O)[nH]c1=O,.,.,0,.,-3,.
CCCNC(=S)Nc1ccc(Cl)cc1C,0,115,0,103,-4,3
COc1ccc(CCNC(=O)CN(c2ccccc2OC)S(C)(=O)=O)cc1OC,2,103,-1,99,0,2
CCc1sc(N(C(=O)Cc2ccccc2)c2ccccc2)nc1-c1ccccc1,-2,95,0,95,0,-5
N#CCC(=O)Nc1ccc(C(=O)OCC(=O)N(Cc2ccccc2)C2CCS(=O)(=O)C2)cc1 (stereo not given),-1,92,0,95,-2,-44
COc1ccc(C)cc1NC(=O)NNS(=O)(=O)c1ccc(NC(C)=O)cc1,0,47*[inhibitor],-1,39*[inhibitor],1,-8
C#CCOCCOCCOCCNc1nc(N2CCOCC2)nc(N2CCN(C(=O)[C@H](Cc3ccc(O)cc3)n3cc([C@@H](N)C(C)CC)nn3)CC2)n1 (stereo not given in full),3,114,0,98,0,6
Cc1ccc(C(=O)/C=C/c2ccc(-c3ccc(C)cc3)o2)cc1,-2,89,-1,101,-1,0
Cc1ccc(-c2nn(CCC(=O)O)cc2/C=C\C(=O)c2ccc(Br)cc2)cc1,0,121,36*,127,6,2
CCN(CC)CCN(C(=O)/C=C/c1cccs1)c1nc2ccc(C)cc2s1,2,160*,-2,105,-1,17
CC1CCCCN1S(=O)(=O)c1ccc(C(=O)N(CCCN(C)C)c2nc3ccc(Br)cc3s2)cc1 (stereo not given),0,258*,1,117,-3,76*
N#C/C(=C/c1ccc(-c2ccccc2)o1)c1nc(-c2cccs2)cs1,.,.,-1,98,0,117*
